Km, Vmax and Drug metabolism data for three compounds are collected here from ChEMBL document CHEMBL3525985, “Regiospecificity and stereospecificity of human UDP-glucuronosyltransferases in the glucuronidation of estriol, 16-epiestriol, 17-epiestriol, and 13-epiestradiol” (Drug Metab Dispos, 2013).

Holding throughout (format): ADME
One data set deals with Liver microsome. The data set is described as follows: Drug metabolism in human liver microsomes assessed as estriol-3-glucuronide formation after 15 to 60 mins by Michaelis-Menten equation analysis in presence of UDPGA. The procedure, abridged:
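Pooled human liver microsomes (30 donors), 0.5 or 10 µg, with alamethicin at 5% of total protein. Incubated with 50 mM phosphate pH 7.4, 10 mM MgCl₂, 5 mM UDPGA and 10% DMSO for 15–60 min at 37°C. Each glucuronide regioisomer quantified by HPLC, in triplicate, with substrate consumption at or below 10%.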

The target in data set [1] is T1, UDP-glucuronosyltransferase 2B7 (Homo sapiens, UniProt P16662).
T1 sequence (P16662 whole entry): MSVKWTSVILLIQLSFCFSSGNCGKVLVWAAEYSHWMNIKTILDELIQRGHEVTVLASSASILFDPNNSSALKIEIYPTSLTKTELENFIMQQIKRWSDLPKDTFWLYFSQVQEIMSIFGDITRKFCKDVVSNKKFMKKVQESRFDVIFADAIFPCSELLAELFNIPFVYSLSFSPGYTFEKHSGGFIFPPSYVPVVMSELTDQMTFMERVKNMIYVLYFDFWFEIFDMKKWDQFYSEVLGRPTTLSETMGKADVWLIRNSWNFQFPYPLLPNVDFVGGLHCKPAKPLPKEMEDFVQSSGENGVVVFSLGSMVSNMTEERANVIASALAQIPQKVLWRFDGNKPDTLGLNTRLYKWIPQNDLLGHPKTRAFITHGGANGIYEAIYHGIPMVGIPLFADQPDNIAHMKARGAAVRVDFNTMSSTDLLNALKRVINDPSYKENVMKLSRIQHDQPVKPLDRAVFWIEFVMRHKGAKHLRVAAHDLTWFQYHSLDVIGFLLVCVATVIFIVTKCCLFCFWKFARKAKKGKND
The data set is described as follows: Drug metabolism assessed as recombinant human C-terminal His-tagged UGT2B7-mediated estriol-16-glucuronide formation after 15 to 60 mins by Michaelis-Menten equation analysis in presence of UDPGA. The note with it: recombinant enzyme. The procedure, abridged: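 Kinetics with His-tagged UGT-enriched insect-cell membranes (5 or 50 µg): aglycone 0.2–300 µM in 10% DMSO, 5 mM UDPGA, 10 mM MgCl₂, 50 mM phosphate pH 7.4, 15–60 min at 37°C. Substrate consumption kept at or below 10%. Glucuronides quantified by HPLC in triplicate, rates normalized to expression, and data fitted to Michaelis-Menten.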

For data set [2], the target named is T2, UDP-glucuronosyltransferase 1A4 (Homo sapiens, UniProt P22310).
T2 sequence (P22310 whole entry): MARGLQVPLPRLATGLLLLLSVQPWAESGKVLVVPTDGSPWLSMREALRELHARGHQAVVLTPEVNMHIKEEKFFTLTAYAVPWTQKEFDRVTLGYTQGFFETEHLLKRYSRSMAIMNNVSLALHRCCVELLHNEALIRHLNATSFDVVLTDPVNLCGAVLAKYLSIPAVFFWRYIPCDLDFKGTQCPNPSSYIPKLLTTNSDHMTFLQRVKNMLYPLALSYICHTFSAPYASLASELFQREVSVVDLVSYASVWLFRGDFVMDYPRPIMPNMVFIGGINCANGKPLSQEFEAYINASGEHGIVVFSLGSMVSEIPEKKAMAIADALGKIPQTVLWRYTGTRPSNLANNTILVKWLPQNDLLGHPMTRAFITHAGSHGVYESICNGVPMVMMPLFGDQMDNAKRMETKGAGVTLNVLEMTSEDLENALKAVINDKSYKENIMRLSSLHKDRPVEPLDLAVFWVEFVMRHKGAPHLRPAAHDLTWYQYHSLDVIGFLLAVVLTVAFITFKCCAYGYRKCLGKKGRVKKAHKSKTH
The data set is described as follows: Drug metabolism assessed as recombinant human C-terminal His-tagged UGT1A4-mediated estriol-16-glucuronide formation after 15 to 60 mins by Michaelis-Menten equation analysis in presence of UDPGA. Particulars: recombinant enzyme.

For data set [3], the target named is T3, UDP-glucuronosyltransferase 1A3 (Homo sapiens, UniProt P35503).
T3 sequence (P35503 whole entry): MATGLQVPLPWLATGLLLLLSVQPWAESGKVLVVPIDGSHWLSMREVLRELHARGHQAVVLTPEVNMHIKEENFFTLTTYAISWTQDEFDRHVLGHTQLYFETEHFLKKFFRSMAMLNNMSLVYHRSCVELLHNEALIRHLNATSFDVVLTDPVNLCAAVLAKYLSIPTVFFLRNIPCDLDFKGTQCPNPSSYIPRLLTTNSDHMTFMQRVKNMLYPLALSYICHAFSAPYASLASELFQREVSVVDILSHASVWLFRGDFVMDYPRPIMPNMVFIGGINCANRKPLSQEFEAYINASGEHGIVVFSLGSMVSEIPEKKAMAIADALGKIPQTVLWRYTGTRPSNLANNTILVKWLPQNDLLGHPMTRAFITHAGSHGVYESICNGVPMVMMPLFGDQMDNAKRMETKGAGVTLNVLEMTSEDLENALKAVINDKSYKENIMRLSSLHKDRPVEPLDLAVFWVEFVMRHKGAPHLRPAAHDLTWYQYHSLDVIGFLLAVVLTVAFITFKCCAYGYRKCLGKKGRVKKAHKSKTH
The data set is described as follows: Drug metabolism assessed as recombinant human C-terminal His-tagged UGT1A3-mediated 16-epiestriol-16-glucuronide formation after 15 to 60 mins by Michaelis-Menten equation analysis in presence of UDPGA. Particulars: recombinant enzyme.

Data set [4] has as its target UDP-glucuronosyltransferase 1A10 (Homo sapiens, UniProt Q9HAW8, F93G). The data set is described as follows: Drug metabolism assessed as human UGT1A10 F93G mutant-mediated estradiol-3-glucuronide formation at 200 uM after 15 to 60 mins by HPLC analysis in presence of UDPGA. A digest of the protocol: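 Screening at a single substrate concentration of 200 μM, in triplicate. The reaction used 5 or 50 µg of UGT-enriched insect cell membranes in 50 mM phosphate pH 7.4 with 10 mM MgCl₂ and 5 mM UDPGA, 10% final DMSO. Incubation was 15–60 min at 37°C. Perchloric acid stopped the reaction and supernatants were analysed by HPLC. Controls lacked UDPGA. Rates were normalized to relative UGT expression level.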

Sequence of UDP-glucuronosyltransferase 1A10 (Q9HAW8 26-530 F93G limits assumed): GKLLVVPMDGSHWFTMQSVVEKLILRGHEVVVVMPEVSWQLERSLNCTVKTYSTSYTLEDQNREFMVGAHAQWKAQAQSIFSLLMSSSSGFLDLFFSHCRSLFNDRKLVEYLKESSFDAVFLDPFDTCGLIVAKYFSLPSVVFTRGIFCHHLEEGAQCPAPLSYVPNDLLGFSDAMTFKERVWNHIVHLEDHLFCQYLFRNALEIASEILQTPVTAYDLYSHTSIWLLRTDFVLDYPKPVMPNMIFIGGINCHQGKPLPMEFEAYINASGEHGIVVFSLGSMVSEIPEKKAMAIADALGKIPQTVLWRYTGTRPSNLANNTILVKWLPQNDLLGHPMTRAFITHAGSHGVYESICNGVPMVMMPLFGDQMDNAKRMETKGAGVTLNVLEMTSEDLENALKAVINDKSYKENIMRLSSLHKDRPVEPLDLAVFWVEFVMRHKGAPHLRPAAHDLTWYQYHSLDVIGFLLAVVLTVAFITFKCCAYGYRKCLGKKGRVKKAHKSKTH

Turning to `C[C@]12CC[C@@H]3c4ccc(O)cc4CC[C@H]3[C@@H]1C[C@@H](O)[C@@H]2O` [ESTRIOL], in the data set with Liver microsome, the Km was 313 µM and the Vmax is recorded as 95 pmol/min/mg. Further, the Drug metabolism in data set [1] is 1200 pmol/min/mg. For the same compound, in data set [2], the Drug metabolism came out at 4 pmol/min/mg.
For the compound `C[C@]12CC[C@@H]3c4ccc(O)cc4CC[C@H]3[C@@H]1C[C@H](O)[C@@H]2O` [EPIESTRIOL], the Drug metabolism in data set [3] is on record as 5 pmol/min/mg.
As to `C[C@]12CC[C@@H]3c4ccc(O)cc4CC[C@H]3[C@@H]1CC[C@@H]2O` [ESTRADIOL], the Drug metabolism entry in data set [4] is “metabolite_detected”.
